Source: ChEMBL document CHEMBL4613248, “Twelfth-Position Deuteration of Nevirapine Reduces 12-Hydroxy-Nevirapine Formation and Nevirapine-Induced Hepatocyte Death” (J Med Chem, 2020)

How the values were obtained:
[1] = Drug level in C57BL/6J mouse primary hepatocytes treated with 10 uM NVP assessed as Cytochrome P450-mediated compound formation incubated for 24 hrs by uHPLC-MS analysis; assay type: ADME, cell-based
Procedure, shortened: (§1)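 Fresh hepatocytes from male C57BL/6J mice (8–13 weeks), ≥85% viable on plating, adhered overnight, then given fresh medium with compound (final 0.1% DMSO vehicle) for 24 h in 12-well format. Culture medium deproteinized with acetonitrile (final 50%), dried, reconstituted in methanol; monooxygenated metabolites (2-, 3-, 12-OH) measured by uHPLC-MS/MS on Orbitrap. Four experimental replicates.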

[2] = Drug level in C57BL/6J mouse primary hepatocytes treated with 10 uM 2-D3NVP assessed as Cytochrome P450-mediated compound formation incubated for 24 hrs by uHPLC-MS analysis; assay type: ADME, cell-based; details: in the assay text read “12-D3NVP” for “2-D3NVP”; procedure, shortened: as §1
Cytochrome P450 [3] = test: Drug level in human primary hepatocytes treated with 10 uM NVP assessed as Cytochrome P450-mediated compound formation incubated for 24 hrs by uHPLC-MS analysis; assay type: ADME, cell-based
Procedure, shortened: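 Cryoplateable pooled human hepatocytes (10 mixed-sex donors per lot, three lots), ≥90% viable on plating, adhered overnight, then dosed in fresh InVitroGRO CP medium with antibiotics (vehicle 0.1% DMSO) for 24 h, 12-well format. Medium extracted by acetonitrile precipitation (final 50%), dried, reconstituted in methanol; 2-, 3- and 12-OH metabolites quantified by uHPLC-MS/MS on Orbitrap.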

Cytochrome P450 [4] = test: Drug metabolism in human liver microsomes assessed as Cytochrome P450-mediated formation of 2-OHNVP formation at 5 to 400 uM in presence of NADPH regenerating reagents by uHPLC-MS/MS analysis; assay type: ADME
Procedure, shortened: (§2)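 Pooled human liver microsomes (2.5 mg/mL) with NADPH-regenerating system, substrate 5–400 μM, 30 min at 37 °C, 0.1% DMSO (0.2% at 400 μM); 2- and 3-OH metabolites by uHPLC-MS/MS Orbitrap; three replicates, mean ± SD.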

[5] = Drug metabolism in C57BL/6J mouse primary hepatocytes assessed as O-GlucNVP metabolite formation at 10 uM incubated for 24 hrs by uHPLC-MS analysis; assay type: ADME, cell-based, Hepatocyte
Procedure, shortened: (§3)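 Fresh hepatocytes from male C57BL/6J mice (8–13 weeks), adhered overnight, then 10 μM substrate or vehicle (0.1% DMSO) for 24 h. Medium extracted with acetonitrile (50% final), dried, reconstituted in methanol; uHPLC-Orbitrap targeted SIM plus PRM (monooxygenated metabolites) or high-resolution ions (O-glucuronides, 459.1510/462.1700 ±5 ppm); four experimental replicates.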

Cytochrome P450 [6] = test: Drug metabolism in human liver microsomes assessed as Cytochrome P450-mediated formation of 12-OHNVP at 1 to 400 uM in presence of NADPH regenerating reagents by uHPLC-MS/MS analysis; assay type: ADME
Procedure, shortened: (§4)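 Pooled human liver microsomes (2.5 mg/mL) in potassium phosphate; substrate (1–400 μM) prewarmed 5 min at 37 °C with NADPH-regenerating system, started with microsomes, 30 min at 37 °C. 12-OH product quantified by uHPLC-MS/MS Orbitrap against 12-OHNVP standard curve made in microsomes without NADPH. Kcat/Km taken as slope of linear rate vs substrate fit at nonsaturating 0–50 μM.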

[7] = Drug metabolism in C57BL/6J mouse primary hepatocytes assessed as 12-O-GlucD2NVP metabolite formation at 10 uM incubated for 24 hrs by uHPLC-MS analysis; assay type: ADME, cell-based, Hepatocyte; procedure, shortened: as §3
[8] = Drug metabolism in C57BL/6J mouse primary hepatocytes assessed as Cytochrome P450-mediated formation of 2-OHNVP at 10 uM incubated for 24 hrs by uHPLC-MS analysis; assay type: ADME, cell-based; procedure, shortened: as §3
Cytochrome P450 [9] = test: Drug metabolism in human primary hepatocytes assessed as Cytochrome P450-mediated formation of 2-OHNVP at 10 uM incubated for 24 to 48 hrs by uHPLC-MS analysis; assay type: ADME, cell-based
Procedure, shortened: (§5)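 Cryoplateable pooled human hepatocytes (10 mixed-sex donors per pool, three lots), adhered overnight, then 10 μM substrate or vehicle (0.1% DMSO) for 24 or 48 h in InVitroGRO CP medium. Medium extracted with 50% acetonitrile, dried, reconstituted in methanol; uHPLC-Orbitrap MS/MS for monooxygenated metabolites, high-resolution MS for O-glucuronide.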

Cytochrome P450 [10] = test: Drug metabolism in human primary hepatocytes assessed as Cytochrome P450-mediated formation of 3-OHNVP at 10 uM incubated for 24 to 48 hrs by uHPLC-MS analysis; assay type: ADME, cell-based; procedure, shortened: as §5
[11] = Drug metabolism in C57BL/6J mouse primary hepatocytes assessed as Cytochrome P450-mediated formation of 8-OHNVP at 10 uM incubated for 24 hrs by uHPLC-MS analysis; assay type: ADME, cell-based; procedure, shortened: as §3
Cytochrome P450 [12] = test: Drug metabolism in human liver microsomes assessed as Cytochrome P450-mediated formation of 3-OHNVP formation at 5 to 400 uM in presence of NADPH regenerating reagents by uHPLC-MS/MS analysis; assay type: ADME; procedure, shortened: as §2
Hepatocyte = test: Toxicity in C57BL/6J mouse primary hepatocytes assessed as reduction in cell viability by measuring EtBr-positive cell nuclei level at 400 uM incubated for 8 hrs by EtBr/AcrO staining based assay (reference value: 19%)
Procedure, shortened: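 Fresh male C57BL/6J mouse hepatocytes on collagen-coated coverslips, 400 μM compound or vehicle (0.2% DMSO) for 8 h; 10 μM staurosporine as positive control. Ethidium bromide/acridine orange costaining, imaging, percentage of EtBr-positive nuclei scored as dead cells; unpaired two-tailed t test.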

[13] = Drug metabolism in human assessed as formation of 12-OH-NVP; assay type: ADME
Cytochrome P450 [14] = test: Drug metabolism in human liver microsomes assessed as Cytochrome P450-mediated formation of 12-OHNVP by measuring Kcat/Km ratio in presence of NADPH regenerating reagents by uHPLC-MS/MS analysis; procedure, shortened: as §4
[15] = Drug metabolism in C57BL/6J mouse primary hepatocytes assessed as Cytochrome P450-mediated formation of 3-OHNVP at 10 uM incubated for 24 hrs by uHPLC-MS analysis; assay type: ADME, cell-based; procedure, shortened: as §3
[16] = Drug metabolism in human primary hepatocytes assessed as O-GlucNVP metabolite formation at 10 uM incubated for 24 hrs by uHPLC-MS analysis; assay type: ADME, cell-based, Hepatocyte; procedure, shortened: as §5
[17] = Drug metabolism in C57BL/6J mouse primary hepatocytes assessed as Cytochrome P450-mediated formation of 12-OHNVP at 10 uM incubated for 24 hrs by uHPLC-MS analysis; assay type: ADME, cell-based; procedure, shortened: as §3
[18] = Plasma concentration in human; assay type: ADME, cell-free

For `O=C1Nc2c(CO)ccnc2N(C2CC2)c2ncccc21`, the Drug uptake [1] was “Metabolite_Detected”.

In the case of `[2H]C([2H])([2H])c1c(O)cnc2c1NC(=O)c1cccnc1N2C1CC1`, the Drug uptake [2] is reported as “Metabolite_Detected”.

In the case of `Cc1c(O)cnc2c1NC(=O)c1cccnc1N2C1CC1`, the Drug uptake [1] is reported as “Metabolite_Detected” and the Drug uptake (Cytochrome P450 [3]) is reported as “Metabolite_Detected”.

In the case of `[2H]C([2H])([2H])c1cc(O)nc2c1NC(=O)c1cccnc1N2C1CC1`, the Drug uptake [2] is reported as “Metabolite_Detected”.

For `[2H]C([2H])(O)c1ccnc2c1NC(=O)c1cccnc1N2C1CC1`, the Drug uptake [2] was “Metabolite_Detected”.

With `Cc1cc(O)nc2c1NC(=O)c1cccnc1N2C1CC1` the Drug uptake [1] was “Metabolite_Detected” and the Drug uptake (Cytochrome P450 [3]) was “Metabolite_Detected”.

For `Cc1ccnc2c1NC(=O)c1cccnc1N2C1CC1` [NEVIRAPINE], the Drug metabolism (Cytochrome P450 [4]) was “Metabolite_Detected”, the Drug metabolism [5] was “Metabolite_Detected” and the Drug metabolism (Cytochrome P450 [6]) was “Metabolite_Detected”. For the same compound, the Drug metabolism [7] was “Metabolite_Notdetected”, the Drug metabolism [8] was “Metabolite_Detected” and the Drug metabolism (Cytochrome P450 [9]) was “Metabolite_Detected”. For the same compound, the Drug metabolism (Cytochrome P450 [10]) was “Metabolite_Detected”, the Drug metabolism [11] was “Metabolite_Notdetected” and the Drug metabolism (Cytochrome P450 [12]) was “Metabolite_Detected”. For the same compound, the Activity (Hepatocyte) was 52.6%, the Drug metabolism [13] was 1.3 µM and the Kcat/Km (Cytochrome P450 [14]) was 1.4 M⁻¹ s⁻¹. The Drug metabolism [15] was “Metabolite_Detected”, the Drug metabolism [16] was “Metabolite_Detected” and the Drug metabolism [17] was “Metabolite_Detected”. It also gave a concentration [18] of 16 µM.
